Results as given in ChEMBL document CHEMBL4152329, “Benzofuran hydrazones as potential scaffold in the development of multifunctional drugs: Synthesis and evaluation of antioxidant, photoprotective and antiproliferative activity” (Eur J Med Chem, 2018).

Key:
[1] = Antioxidant activity assessed as DPPH free radical scavenging activity by measuring trolox equivalent by spectrophotometric analysis; assay type: functional
In short: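 Diluted compound solution (0.750 mL) added to 1.5 mL methanolic DPPH. Absorbance decrease read at 517 nm. Blank was DPPH plus methanol. Inhibition % = [(AB−As)/AB]×100. Trolox calibration curve used as standard.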

[2] = Antioxidant activity assessed as ferric ion reducing activity by measuring trolox equivalents after 10 mins by FRAP assay; assay type: functional
In short: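 Reagent made fresh: 0.1 M acetate buffer pH 3.6, 10 mM TPTZ in 40 mM HCl and 20 mM FeCl3 at 10:1:1 (v/v/v). Diluted sample (0.1 mL) added to 1.9 mL reagent; solvent used for blank. Absorbance at 593 nm after 10 min, increase taken over blank. Expressed as Trolox activity from calibration curve.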

[3] = Antioxidant activity assessed as AAPH-induced radical scavenging activity by measuring trolox equivalents for oxygen radical absorbance capacity measured at 5 mins intervals up to 30 mins by ORAC-FL assay; assay type: functional
In short: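 Fluorescein (85 nM) as target, AAPH as peroxyl radical generator, 0.2 mL final volume. Compounds dissolved in methanol and diluted in phosphate buffer pH 7.4. Fluorescence read at ex 485/em 538 nm, 37 °C, every 5 min up to 30 min after AAPH. Value from difference in areas under fluorescein decay curves, blank vs sample. Trolox calibration 40–240 µM; µmol TE per gram compound.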

[4] = Antiproliferative activity against human Colo38 cells after 7 days by Coulter counter method; assay type: functional, cell-based; conditions: 168 h
In short: (§1)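 RPMI 1640 with 10% FBS, penicillin, streptomycin and 2 mM glutamine, pH 7.2, 37 °C, 5% CO2. Stocks 20 mM in MeOH/DMSO 10%, diluted in MeOH, added at serial dilutions. Cells suspended in physiological solution and counted by Coulter counter. IC50 = 50% growth inhibition while untreated cells in log phase. Untreated cells as negative control on every plate.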

K562 [5] = assay: Antiproliferative activity against human K562 cells after 7 days by Coulter counter method; assay type: functional, cell-based; conditions: K562, 168 h; in short: as §1
K562 [6] = assay: Induction of erythroid differentiation on human K562 cells after 5 days by benzidine staining-based assay; assay type: functional
In short: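 K562 cells treated in culture, then scored for erythroid differentiation by benzidine staining with 0.2% benzidine in 5 M glacial acetic acid and 10% H2O2. Assayed after 5, 6 and 7 days of treatment; value given as percentage of differentiated cells.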

[7] = UV filtering activity of the compound assessed as maximum absorption wavelength; assay type: functional
In short: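 UV absorption spectrum recorded in methanol at 0.000034 (± 0.0000033) M; wavelength of maximum absorption taken, together with molar extinction coefficient.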

[8] = UV filtering activity of the compound assessed as wavelength at which the integral of the spectral absorbance curve reaches 90% of area under the curve from 290 to 400 nm; assay type: functional
In short: (§2)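 Spectra recorded on methanolic solutions at 0.000034 (± 0.0000033) M. Absorbance converted to transmittance by A(λ) = −Log[T(λ)], and SPF, UVA/UVB ratio, UVAPF and critical wavelength derived from the transmittance spectrum. Method adapted from the official in vitro SPF method; UVAPF per ISO-24443. PBSA served as reference.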

[9] = UV filtering activity of the compound assessed as solar protection factor relative to control; assay type: functional; in short: as §2
[10] = UV filtering activity of the compound assessed as UVA/UVB ratio; assay type: functional; in short: as §2
[11] = UV filtering activity of the compound assessed as UVA protection factor value relative to control; assay type: functional; in short: as §2

Structure (SMILES) | Activity [1] | Activity [2] | Activity [3] | IC50 [4] | IC50 (K562 [5]) | Activity (K562 [6]) | Activity [7] | Activity [8] | SPF [9] | Ratio [10] | UVAPF [11]
COc1cc(/C=N/NC(=O)c2cc3ccccc3o2)ccc1O | 101 µmolequiv/g | 3100 µmolequiv/g | 10900 µmolequiv/g | 49 µM | 5.6 µM | 5% | 334 nm | 371 nm | 3.36 | 2.33 | 5.57
O=C(N/N=C/c1cc(O)ccc1O)c1cc2ccccc2o1 | 6200 µmolequiv/g | 6970 µmolequiv/g | 19000 µmolequiv/g | 6.26 µM | 36.8 µM | – | 306 nm | 366 nm | 2.18 | 1.33 | 2.38
CCN(CC)c1ccc(/C=N/NC(=O)c2cc3ccccc3o2)c(O)c1 | 1010 µmolequiv/g | 4150 µmolequiv/g | 22100 µmolequiv/g | 0.44 µM | 0.52 µM | – | 381 nm | 387 nm | 2.59 | 1.29 | 3.6
O=C(N/N=C/c1ccc(O)cc1O)c1cc2ccccc2o1 | 149 µmolequiv/g | 1210 µmolequiv/g | 9380 µmolequiv/g | 0.57 µM | 4.3 µM | 5% | 343 nm | 342 nm | 10.2 | 0.26 | 1.5
O=C(N/N=C/c1ccc(O)cc1)c1cc2ccccc2o1 | 45.8 µmolequiv/g | 2290 µmolequiv/g | 26100 µmolequiv/g | 39.4 µM | 79.9 µM | – | 328 nm | 322 nm | 3.4 | 0.29 | 1.03
O=C(N/N=C/c1cccc(O)c1)c1cc2ccccc2o1 | 76.7 µmolequiv/g | 1670 µmolequiv/g | 6790 µmolequiv/g | 6.2 µM | 52.4 µM | – | 314 nm | 353 nm | 7.58 | 0.85 | 2.45
O=C(N/N=C/c1c(O)cc(O)cc1O)c1cc2ccccc2o1 | 1140 µmolequiv/g | 4020 µmolequiv/g | 3560 µmolequiv/g | 24.4 µM | 64 µM | – | 345 nm | 366 nm | 1.99 | 1.32 | 2.02
O=C(N/N=C/c1ccc(O)c(O)c1O)c1cc2ccccc2o1 | 9210 µmolequiv/g | 13200 µmolequiv/g | 5260 µmolequiv/g | 6.48 µM | 6 µM | – | 336 nm | 353 nm | 7.58 | 0.85 | 2.45
O=S(=O)(O)c1ccc2[nH]c(-c3ccccc3)nc2c1 | – | – | – | – | – | – | 302 nm | 394 nm | 1.68 | 1.27 | 5.1
O=C(N/N=C/c1cc(Cl)ccc1O)c1cc2ccccc2o1 | Below limit of detection | 46.3 µmolequiv/g | – | 2.02 µM | 3.7 µM | – | 310 nm | 357 nm | 5.78 | 1.14 | 2.89
O=C(N/N=C/c1c(O)ccc2ccccc12)c1cc2ccccc2o1 | 132 µmolequiv/g | 132 µmolequiv/g | – | 3.01 µM | 4.5 µM | – | 329 nm | 359 nm | 8.82 | 0.39 | 2.85
